Measured values reported in ChEMBL document CHEMBL2176942 (J Med Chem, 2012).
Each block holds one compound with its values, some of them ahead of it.

What was measured:
[1] = Permeability across human Caco2 cells at pH 7.4; format: ADME, cell-based; conditions: Caco-2, pH 7.4, read-out: permeability
Summary of the method: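 Caco-2 permeability run without BSA, with both chambers at pH 7.4; values are the average of at least two determinations.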

[2] = in vitro; conditions: human
[3] = in vitro; conditions: rat
[4] = Half life in rat at 2 mg/kg, iv; format: ADME, organism-based; parameters: dose 2 mg/kg, route intravenous; conditions: in vivo
Summary of the method: (§1)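 Rats starved overnight, then given 10 mg/kg po as a suspension in 0.3% Tween-80 and 0.5% Methocel, or 2 mg/kg iv in 70% PEG400. Plasma was solid-phase extracted and assayed by HPLC-UV (LOQ 6 ng/mL, calibration in blank plasma). Parameters were derived by noncompartmental analysis.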

[5] = Oral bioavailability in rat; format: ADME, organism-based; conditions: in vivo; summary of the method: as §1
[6] = Volume of distribution at steady state in rat at 2 mg/kg, iv; format: ADME, organism-based; parameters: dose 2 mg/kg, route intravenous; conditions: in vivo, read-out: Vdss; summary of the method: as §1
[7] = Clearance in rat at 2 mg/kg, iv; format: ADME, organism-based; parameters: dose 2 mg/kg, route intravenous; conditions: in vivo
[8] = AUC in rat at 10 mg/kg, po; format: ADME, organism-based; parameters: dose 10 mg/kg, route oral; conditions: plasma; summary of the method: as §1
[9] = Mean residence time in rat at 10 mg/kg, po; format: ADME, organism-based; parameters: dose 10 mg/kg, route oral; conditions: in vivo; summary of the method: as §1
[10] = Cmax in rat at 10 mg/kg, po; format: ADME, organism-based; parameters: dose 10 mg/kg, route oral; conditions: in vivo; summary of the method: as §1
[11] = tested on: Liver microsomes; test: Drug metabolism in rat liver microsomes assessed as formation of metabolite 3-(4-(2-(3-(3-hydroxycyclohexyl)-1-methyl-2-(pyridin-2-yl)-1H-indole-6-carboxamido)-2-methylpropanamido)phenyl)acrylic acid incubated for 30 mins by HPLC/MS method; format: ADME, Microsome; conditions: 0.5 h
[12] = tested on: Liver microsomes; test: Drug metabolism in human liver microsomes assessed as formation of metabolite 3-(4-(2-(3-(3-hydroxycyclohexyl)-1-methyl-2-(pyridin-2-yl)-1H-indole-6-carboxamido)-2-methylpropanamido)phenyl)acrylic acid incubated for 30 mins by HPLC/MS method; format: ADME, Microsome; conditions: 0.5 h
[13] = Oral bioavailability in dog; format: ADME, organism-based, Canis lupus familiaris; conditions: in vivo
Summary of the method: (§2)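 Dogs starved overnight, then dosed 2 mg/kg iv in 70% PEG400 or 10 mg/kg orally as a suspension in 0.3% Tween-80/0.5% Methocel. Plasma was extracted by solid phase and quantified by HPLC with UV diode-array detection (LOQ 6 ng/mL). Parameters came from noncompartmental analysis.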

[14] = Oral bioavailability rhesus monkey; format: ADME, organism-based, Macaca mulatta; conditions: in vivo
Summary of the method: (§3)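 Rhesus monkeys fasted overnight, then dosed iv at 2 mg/kg in 70% PEG400 or orally at 10 mg/kg as a suspension in 0.3% Tween-80 and 0.5% Methocel. Plasma was kept frozen at about −20 °C, extracted by solid-phase extraction and assayed by HPLC-UV against blank-plasma standards (LOQ 6 ng/mL). Parameters came from noncompartmental analysis.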

[15] = Half life in rhesus monkey at 2 mg/kg, iv; format: ADME, organism-based, Macaca mulatta; parameters: dose 2 mg/kg, route intravenous; conditions: in vivo; summary of the method: as §3
[16] = Half life in dog at 2 mg/kg, iv; format: ADME, organism-based, Canis lupus familiaris; parameters: dose 2 mg/kg, route intravenous; conditions: in vivo; summary of the method: as §2
[17] = Volume of distribution at steady state in rhesus monkey at 2 mg/kg, iv; format: ADME, organism-based, Macaca mulatta; parameters: dose 2 mg/kg, route intravenous; conditions: in vivo, read-out: Vdss; summary of the method: as §3
[18] = Volume of distribution at steady state in dog at 2 mg/kg, iv; format: ADME, organism-based, Canis lupus familiaris; parameters: dose 2 mg/kg, route intravenous; conditions: in vivo, read-out: Vdss; summary of the method: as §2
[19] = Mean residence time in rhesus monkey at 10 mg/kg, po; format: ADME, organism-based, Macaca mulatta; parameters: dose 10 mg/kg, route oral; conditions: in vivo; summary of the method: as §3
[20] = Mean residence time in dog at 10 mg/kg, po; format: ADME, organism-based, Canis lupus familiaris; parameters: dose 10 mg/kg, route oral; conditions: in vivo; summary of the method: as §2
[21] = AUC in rhesus monkey at 10 mg/kg, po; format: ADME, organism-based, Macaca mulatta; parameters: dose 10 mg/kg, route oral; conditions: plasma
Summary of the method: (§4)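 Fasted overnight, then dosed orally at 10 mg/kg as a suspension in 0.3% Tween-80 and 0.5% Methocel. Blood kept on ice and centrifuged at 4 °C; plasma stored at about −20 °C. Solid-phase extraction, then HPLC with UV diode-array detection (200–400 nm) quantified by peak height against blank-plasma standards (LOQ 6 ng/mL). AUC from noncompartmental analysis.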

[22] = AUC in dog at 10 mg/kg, po; format: ADME, organism-based, Canis lupus familiaris; parameters: dose 10 mg/kg, route oral; conditions: plasma; summary of the method: as §4
[23] = Cmax in rhesus monkey at 10 mg/kg, po; format: ADME, organism-based, Macaca mulatta; parameters: dose 10 mg/kg, route oral; conditions: in vivo; summary of the method: as §3
[24] = Clearance in dog at 2 mg/kg, iv; format: ADME, organism-based, Canis lupus familiaris; parameters: dose 2 mg/kg, route intravenous; conditions: in vivo
[25] = Cmax in dog at 10 mg/kg, po; format: ADME, organism-based, Canis lupus familiaris; parameters: dose 10 mg/kg, route oral; conditions: in vivo

SMILES: Cn1c(-c2ccc(F)cn2)c(C2CCCC2)c2ccc(C(=O)NC3(C(=O)Nc4ccc(/C=C/C(=O)O)cc4)CCC3)cc21
half-life ([2]; liver microsomes): 2.78 h

SMILES: COc1ccc(-c2c(C3CCCC3)c3ccc(C(=O)NC4(C(=O)Nc5ccc(/C=C/C(=O)O)cc5)CCC4)cc3n2C)cn1
Papp [1]: 1.5 ×10⁻⁶ cm/s | half-life ([2]; liver microsomes): 1.58 h | half-life ([3]; liver microsomes): 1.02 h

SMILES: Cn1c(-c2ccncc2)c(C2CCCC2)c2ccc(C(=O)NC3(C(=O)Nc4ccc(/C=C/C(=O)O)cc4)CCCC3)cc21
Papp [1]: 0.8 ×10⁻⁶ cm/s | half-life ([2]; liver microsomes): 1.78 h

SMILES: Cn1c(-c2ccc(Cl)cc2)c(C2CCCC2)c2ccc(C(=O)NC3(C(=O)Nc4ccc(/C=C/C(=O)O)cc4)CCC3)cc21
half-life ([2]; liver microsomes): > 5 h | half-life ([3]; liver microsomes): > 5 h

SMILES: Cn1c(-c2ccncc2)c(C2CCCC2)c2ccc(C(=O)NC3(C(=O)Nc4ccc(/C=C/C(=O)O)cc4)CCC3)cc21
Papp [1]: 2.9 ×10⁻⁶ cm/s | half-life ([2]; liver microsomes): 1.87 h | half-life ([3]; liver microsomes): 1.15 h

SMILES: Cn1c(-c2ccc(Cl)cn2)c(C2CCCC2)c2ccc(C(=O)NC3(C(=O)Nc4ccc(/C=C/C(=O)O)cc4)CCCC3)cc21
half-life ([2]; liver microsomes): > 5 h

SMILES: Cn1c(-c2ccoc2)c(C2CCCC2)c2ccc(C(=O)NC3(C(=O)Nc4ccc(/C=C/C(=O)O)cc4)CCC3)cc21
Papp [1]: 7.5 ×10⁻⁶ cm/s | half-life ([2]; microsomes): 2.7 h

SMILES: CN1CC[C@@](NC(=O)c2ccc3c(C4CCCC4)c(-c4cccc(N)n4)n(C)c3c2)(C(=O)Nc2ccc(/C=C/C(=O)O)cc2)C1
Cmax [10]: 0.09 µM | Papp [1]: 2.9 ×10⁻⁶ cm/s | half-life ([2]; microsomes): > 5 h

Further lines, results first:

Papp [1]: 12.6 ×10⁻⁶ cm/s | half-life ([2]; microsomes): 1.6 h | half-life ([3]; microsomes): 0.317 h
SMILES: Cn1c(-c2ccccn2)c(C2CCCC2)c2ccc(C(=O)NC3(C(=O)Nc4ccc(/C=C/C(=O)O)cc4)CCCC3)cc21

half-life [4]: 1.7 h | bioavailability [5]: 46% | Vd [6]: 1.3 L/kg | clearance [7]: 18.2 mL/min/kg | AUC [8]: 7.2 µM·h | MRT [9]: 1.7 h | Cmax [10]: 6.4 µM | Papp [1]: 6.5 ×10⁻⁶ cm/s
SMILES: Cn1c(-c2ccccn2)c(C2CCCC2)c2ccc(C(=O)NC(C)(C)C(=O)Nc3ccc(/C=C/C(=O)O)cc3)cc21

Drug metabolism [11]: Active | Drug metabolism [12]: Active
SMILES: Cn1c(-c2ccccn2)c(C2CCCCC2)c2ccc(C(=O)NC(C)(C)C(=O)Nc3ccc(/C=C/C(=O)O)cc3)cc21

bioavailability [13]: 64% | bioavailability [14]: 70% | half-life [15]: 1.7 h | half-life [16]: 4.3 h | Vd [17]: 0.7 L/kg | Vd [18]: 0.54 L/kg | MRT [19]: 2.9 h | MRT [20]: 5.4 h | AUC [21]: 20.5 µM·h | AUC [22]: 99 µM·h | Cmax [23]: 6.4 µM | half-life [4]: 1.5 h | bioavailability [5]: 59% | Vd [6]: 0.48 L/kg | AUC [8]: 22.7 µM·h | MRT [9]: 4.1 h | Cmax [10]: 7.5 µM | Papp [1]: 11.2 ×10⁻⁶ cm/s | half-life ([2]; microsomes): 1.42 h | half-life ([3]; microsomes): 0.517 h
SMILES: Cn1c(-c2ccccn2)c(C2CCCC2)c2ccc(C(=O)NC3(C(=O)Nc4ccc(/C=C/C(=O)O)cc4)CCC3)cc21 [BILB-1941]

AUC [8]: 8.4 µM·h | MRT [9]: 3.4 h | Cmax [10]: 3.7 µM | Papp [1]: 1.8 ×10⁻⁶ cm/s | half-life ([2]; liver microsomes): > 5 h | half-life ([3]; liver microsomes): 1.03 h
SMILES: Cn1c(-c2cccc(N)n2)c(C2CCCC2)c2ccc(C(=O)NC3(C(=O)Nc4ccc(/C=C/C(=O)O)cc4)CCC3)cc21

bioavailability [13]: 54% | half-life [16]: 1.6 h | clearance [24]: 4.3 mL/min/kg | Vd [18]: 0.75 L/kg | MRT [20]: 3.9 h | AUC [22]: 37.4 µM·h | Cmax [25]: 10.9 µM | half-life [4]: 2.2 h | bioavailability [5]: 41% | Vd [6]: 0.58 L/kg | clearance [7]: 6.8 mL/min/kg | AUC [8]: 17.7 µM·h | MRT [9]: 2.4 h | Cmax [10]: 7.8 µM | Papp [1]: 10 ×10⁻⁶ cm/s | half-life ([2]; liver microsomes): 1.6 h | half-life ([3]; liver microsomes): 0.933 h
SMILES: Cn1c(-c2cnccn2)c(C2CCCC2)c2ccc(C(=O)NC3(C(=O)Nc4ccc(/C=C/C(=O)O)cc4)CCC3)cc21

Papp [1]: 6.9 ×10⁻⁶ cm/s | half-life ([2]; microsomes): 0.883 h | half-life ([3]; microsomes): 0.4 h
SMILES: Cc1ccc(-c2c(C3CCCC3)c3ccc(C(=O)NC4(C(=O)Nc5ccc(/C=C/C(=O)O)cc5)CCC4)cc3n2C)nc1

Papp [1]: 1.8 ×10⁻⁶ cm/s | half-life ([2]; microsomes): 3.93 h
SMILES: Cn1c(-c2ccc(Cl)cn2)c(C2CCCC2)c2ccc(C(=O)NC(C)(C)C(=O)Nc3ccc(/C=C/C(=O)O)cc3)cc21
